DAGLB inhibitor = DAGLB lipase inhibitors, primary screen, biochemical, fluorescence, HTS. Diacylglycerol lipase-beta (Homo sapiens), Q8NCG7. HEK293T DAGLB membrane lysate, EnzChek fluorogenic substrate. inhibition, % at 5.17 µM. 340,000 compounds, 0.059% hits. AID 504411, 2011; in the data active = inhibition above about 34%
PLCg1 inh = PLC-gamma1 enzyme inhibitors, primary screen, biochemical, fluorescence, purified enzyme. inhibition, % at 12.2 µM. 370,000 compounds, 0.84% hits. AID 720700, 2013. fluorogenic substrate. 1-phosphatidylinositol 4,5-bisphosphate phosphodiesterase gamma-1 (Homo sapiens), P19174; in the data active = inhibition above about 9.5%
sPLA2-III inh = human group III sPLA2 inhibitors, primary screen, biochemical, QFRET, BODIPY PC-A2 liposome substrate | Group 3 secretory phospholipase A2 (Homo sapiens), Q9NZ20 | QFRET BODIPY PC-A2 liposome hydrolysis, fluorescence | inhibition, % at 12.2 µM | 370,000 compounds, 0.56% hits | AID 743126, 2013;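 active = inhibition above mean plus 3 SD of compounds lying within the high and low control bounds, cut at about 19% in these data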
Target sequence (Q9NZ20 whole entry, looked up): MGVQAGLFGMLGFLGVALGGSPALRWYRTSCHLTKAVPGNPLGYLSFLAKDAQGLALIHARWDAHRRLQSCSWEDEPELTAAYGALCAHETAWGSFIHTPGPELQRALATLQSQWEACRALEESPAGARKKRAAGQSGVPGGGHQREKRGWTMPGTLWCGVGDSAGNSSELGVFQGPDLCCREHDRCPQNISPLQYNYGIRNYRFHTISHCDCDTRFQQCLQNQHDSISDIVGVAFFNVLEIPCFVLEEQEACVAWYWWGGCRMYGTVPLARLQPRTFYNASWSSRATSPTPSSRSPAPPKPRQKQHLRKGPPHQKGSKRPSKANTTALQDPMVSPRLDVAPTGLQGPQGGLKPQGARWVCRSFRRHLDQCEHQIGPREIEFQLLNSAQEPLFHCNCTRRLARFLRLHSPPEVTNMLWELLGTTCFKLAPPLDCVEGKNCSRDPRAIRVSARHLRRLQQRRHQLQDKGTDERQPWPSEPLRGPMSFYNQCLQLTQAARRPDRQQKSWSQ
PLCb3 inh = human PLC-beta3 inhibitors, primary screen, biochemical, fluorescence. 1-phosphatidylinositol 4,5-bisphosphate phosphodiesterase beta-3 (Homo sapiens), Q01970. Purified PLC-beta3, fluorogenic substrate. inhibition, % at 12.2 µM. 370,000 compounds, 0.18% hits. AID 720704, 2013; in the data active = inhibition above about 11%
TbMetRS inhib = T. brucei MetRS inhibitors, primary screen, biochemical, luminescence | purified T. brucei MetRS, ATP depletion, Kinase-Glo luminescence | 360,000 compounds, 0.4% hits | inhibition, % at 11.9 µM | AID 624268, 2012 | methionyl-tRNA synthetase (Trypanosoma brucei brucei);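 active = inhibition above a per-plate cutoff of the control wells' mean inhibition plus 3 SD, cut at about 5.5% in these data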
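Material: T. brucei methionyl-tRNA synthetase, purified; reagent: substrates ATP, L-methionine and bulk Escherichia coli tRNA; dosing: 11.9 µM single point; timing: 15 min plus 2 h at 25 °C; detection: luminescence of leftover ATP; evaluation: % inhibition; control set: DMSO-only wells as low control; replicates: singlicate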
TbMetRS confirm = T. brucei MetRS inhibitors, confirmation, biochemical, luminescence. shares compounds with TbMetRS inhib. T. brucei MetRS enzyme, luminescence (ATP depletion). inhibition, % at 11.9 µM. 1,400 compounds, 93% hits; in the data active = inhibition above about 7%
Jurkat cytotox = Jurkat T cell cytotoxicity, cytotoxicity control for T. brucei MetRS inhibitor project, luminescence, high throughput; shares compounds with TbMetRS inhib; Jurkat cells viability, ATP luminescence; inhibition, % at 8.3 µM; 1,400 compounds, 12% hits; in the data active = inhibition above about 15%
Tb MetRS inh FP = T. brucei MetRS inhibitors, orthogonal assay for T. brucei MetRS inhibitor project, biochemical, fluorescence polarization | shares compounds with TbMetRS inhib | purified T. brucei MetRS | inhibition, % at 11.9 µM | 1,400 compounds, 44% hits; in the data active = inhibition above about 17%
Each line names hits and unclear results; the compound was inactive in the other large screens (follow-up assays come after a bar, where shown). A selection: hits, their analogues and other compounds. The true share with any hit is near 1.9%.

Cc1ccc2nc(SC(C)C(=O)Nc3cccc([N+](=O)[O-])c3)[nH]c2c1 (stereo not given)	TbMetRS inhib 37.7 | TbMetRS confirm 63.6 | Jurkat cytotox inactive | Tb MetRS inh FP 36.9
O=C(NNC(=S)Nc1ccccc1)c1ccncc1	none
Brc1ccc(-c2csc(N3CCNCC3)n2)cc1	none (no result: DAGLB inhibitor, TbMetRS inhib)
COc1ccc(/C=C2\SC(=O)N=C2N)cc1	TbMetRS inhib 22 | TbMetRS confirm 67 | Jurkat cytotox inactive | Tb MetRS inh FP 37
FC(F)(F)c1cc(CNC2CCC23CCC(c2ccccc2)CC3)ccc1Cl (stereo not given)	none (no result: DAGLB inhibitor, TbMetRS inhib)
C[C@H](O)[C@@H]1CN2CCc3c([nH]c4ccccc34)[C@@H]2C[C@@H]1N(C)Cc1cc(Cl)cc(Cl)c1	TbMetRS inhib 34 | TbMetRS confirm 71 | Jurkat cytotox inactive | Tb MetRS inh FP 37
COc1ccc(NC(=O)C2CC(=O)n3c(nc4ccccc43)N2)cc1 (stereo not given)	none
O=C(N[C@H](Cc1ccccc1)C(=O)N1CCN(c2ncccn2)CC1)[C@H]1O[C@@H](n2ccc(=O)[nH]c2=O)[C@H](O)[C@@H]1O	none (no result: DAGLB inhibitor, TbMetRS inhib)
CCO[C@H]1OC(C(=O)NCc2nc3ccccc3[nH]2)=C[C@@H](c2csc3ccccc23)[C@@H]1CCCO	TbMetRS inhib 7.6 | TbMetRS confirm 38 | Jurkat cytotox inactive | Tb MetRS inh FP inactive
COC(=O)c1cc2c(c3c4cc(OC)ccc4n(C(=O)c4ccccc4)c13)C(=O)N(Cc1ccco1)C2	none (no result: DAGLB inhibitor, TbMetRS inhib)
CCCc1cc2c(=O)c(-c3cscn3)c(C(=O)OCC)oc2cc1O	none
C(=N\Nc1nc2ccccc2[nH]1)/c1ccc2c(c1)OCO2	none
Cc1ccc2nc(SCC(=O)Nc3ccc(F)c([N+](=O)[O-])c3)[nH]c2c1	TbMetRS inhib 39.1 | TbMetRS confirm 49.8 | Jurkat cytotox 19.4 | Tb MetRS inh FP 26.6
CC(C)[C@@H]1CC[C@@H](C)C[C@H]1OC[B-](F)(F)F	none (no result: DAGLB inhibitor, TbMetRS inhib)
COC(=O)[C@@]12CCCCC3=C1N(CCC3)C(=O)[C@H]2CC(=O)NCC12CC3CC(CC(C3)C1)C2	none (no result: DAGLB inhibitor, TbMetRS inhib)
C[C@@H]1OC(C2CCCCC2)N(C)[C@H]2C[C@H]3c4cc(-c5ccc6c(c5)OCO6)ccc4CCN3C[C@@H]12 (stereo not given in full)	none (no result: DAGLB inhibitor, TbMetRS inhib)
Cc1csc(SCC(=O)Nc2cccc(S(=O)(=O)N3CCOCC3)c2)n1	none
Cc1cc2nc(CCN(Cc3cccnc3)C(=S)Nc3ccccc3)[nH]c2cc1C	none
Nc1nc2ccccc2n1CCOc1ccccc1Cl	TbMetRS inhib 67 | TbMetRS confirm 80 | Jurkat cytotox inactive | Tb MetRS inh FP 44
C=CCn1c(Cc2nc3ccc(Cl)cc3[nH]2)n[nH]c1=S	TbMetRS inhib 6.7 | TbMetRS confirm 20.9 | Jurkat cytotox inactive | Tb MetRS inh FP inactive
CC(C)(C)OC(=O)NCc1cc2c(cc1/C=C/S(=O)(=O)NC1CCCC1)OCO2	none (no result: DAGLB inhibitor, TbMetRS inhib)
O=C(Nc1ccccc1OC(F)F)c1ccc(-n2cncn2)c([N+](=O)[O-])c1	TbMetRS inhib 18.8 | TbMetRS confirm 51.7 | Jurkat cytotox inactive | Tb MetRS inh FP 21.8
O=C(CSc1nnc(-c2cccc(Cl)c2)n1Cc1ccco1)c1ccc(F)cc1	none (no result: DAGLB inhibitor, TbMetRS inhib)
CN(Cc1ccco1)C(=O)CN1C(=O)C2(OCCCO2)c2ccccc21	none (no result: DAGLB inhibitor, TbMetRS inhib)
CN1CC=C(c2ccc(C(F)(F)F)cc2)N(c2ccc(Br)cc2)C1=O	none (no result: DAGLB inhibitor, TbMetRS inhib)
C(=C/c1nccc2c1[nH]c1ccccc12)/c1ccc2c(c1)OCO2	TbMetRS inhib 5.9 | TbMetRS confirm inactive | Jurkat cytotox 42 | Tb MetRS inh FP 91
O=[N+]([O-])c1ccc(N=Nc2ccc(O)cc2O)cc1	none
CCOc1ccc(CCNC(=O)c2ccc(Oc3ccccc3)cc2)cc1OCC	none (no result: DAGLB inhibitor, TbMetRS inhib)
COc1ccc(CNS(=O)(=O)CC2NCc3cc(OC)ccc32)cc1 (stereo not given)	none (no result: DAGLB inhibitor, TbMetRS inhib)
O=C(/C(=C/c1ccc(Cl)cc1)c1nc2ccccc2[nH]1)c1ccccc1	TbMetRS inhib 6.6 | TbMetRS confirm inactive | Jurkat cytotox 98 | Tb MetRS inh FP inactive
CCCC(=O)OC12CCCN(C1)/C(=C/c1ccc(C#N)cc1)C2 (stereo not given)	none (no result: DAGLB inhibitor, TbMetRS inhib)
Cc1cc(C(=O)N/N=C/c2cccc([N+](=O)[O-])c2O)n[nH]1	none
c1ccc2[nH]c(CSc3nnc(-c4ccncc4)o3)nc2c1	none
NC(=O)CSc1nnc(Cc2csc(Nc3ccccc3)n2)n1Cc1ccccc1	TbMetRS inhib 9.0 | TbMetRS confirm 16.0 | Jurkat cytotox inactive | Tb MetRS inh FP inactive
CCO[C@@H]1OC(C(=O)NCc2nc3ccccc3[nH]2)=C[C@H](c2ccccc2)[C@H]1CCCO	TbMetRS inhib 8.6 | TbMetRS confirm 38 | Jurkat cytotox inactive | Tb MetRS inh FP 20
Cc1cc(Br)ccc1NC(=O)c1ccc(-n2cncn2)c([N+](=O)[O-])c1	TbMetRS inhib 32.1 | TbMetRS confirm 79.2 | Jurkat cytotox inactive | Tb MetRS inh FP 52.4
Cc1cc(O)cc(=O)n1-c1cccc(C(F)(F)F)c1	none (no result: DAGLB inhibitor, TbMetRS inhib)
O=C1N2Cc3ccccc3C2CS(=O)(=O)N1C1CCCC1 (stereo not given)	none (no result: DAGLB inhibitor, TbMetRS inhib)
O=C(Cc1ccc(Br)cc1)Nc1cccc(S(=O)(=O)N2CCOCC2)c1	TbMetRS inhib 55 | TbMetRS confirm 76 | Jurkat cytotox inactive | Tb MetRS inh FP 57
Nc1nc2ccccc2n1CCOc1ccc(Br)cc1	TbMetRS inhib 37 | TbMetRS confirm 51 | Jurkat cytotox 19 | Tb MetRS inh FP 34
O=C(C1=C[C@@H](c2ccc3c(c2)OCO3)C[C@@H](OCCCCO)O1)N1CCN(Cc2ccc3c(c2)OCO3)CC1	TbMetRS inhib 17.6 | TbMetRS confirm 55.5 | Jurkat cytotox inactive | Tb MetRS inh FP 24.9
Cc1ccc(NC(=O)Cn2c(CCC(=O)O)ccc2-c2ccc(Cl)cc2)cc1	TbMetRS inhib 10 | TbMetRS confirm 34 | Jurkat cytotox inactive | Tb MetRS inh FP 17
COC(=O)[C@@]12CCCCC3=C1N(CCC3)C(=O)[C@H]2CC(=O)NCCC(C)C	none (no result: DAGLB inhibitor, TbMetRS inhib)

Source: PubChem BioAssay (The Scripps Research Institute Molecular Screening Center)
